Laboratory results reported in ChEMBL document CHEMBL5329172, “Chloroacetamide fragment library screening identifies new scaffolds for covalent inhibition of the TEAD·YAP1 interaction” (RSC Med Chem, 2023).
Calls of active or inactive are those of the source. No cut-off for these calls is given here.

How the values were obtained:
[1] = biological target: T1, TEAD2-YAP1 (Homo sapiens) (UniProt P46937+Q15562); test: (§1) Inhibition of TEAD2 (217 to 447 residues) (unknown origin) expressed in Escherichia coli BL21 (DE3) cells/FAM-labelled YAP1 (60 to 99 residues)(unknown origin) protein-protein interaction preincubated for 24 hrs at 4 degree C with compound followed by fluorescent labelled YAP1 addition by fluorescence polarization assay
T1 sequence (P46937 whole entry, looked up, the tested form may be a part): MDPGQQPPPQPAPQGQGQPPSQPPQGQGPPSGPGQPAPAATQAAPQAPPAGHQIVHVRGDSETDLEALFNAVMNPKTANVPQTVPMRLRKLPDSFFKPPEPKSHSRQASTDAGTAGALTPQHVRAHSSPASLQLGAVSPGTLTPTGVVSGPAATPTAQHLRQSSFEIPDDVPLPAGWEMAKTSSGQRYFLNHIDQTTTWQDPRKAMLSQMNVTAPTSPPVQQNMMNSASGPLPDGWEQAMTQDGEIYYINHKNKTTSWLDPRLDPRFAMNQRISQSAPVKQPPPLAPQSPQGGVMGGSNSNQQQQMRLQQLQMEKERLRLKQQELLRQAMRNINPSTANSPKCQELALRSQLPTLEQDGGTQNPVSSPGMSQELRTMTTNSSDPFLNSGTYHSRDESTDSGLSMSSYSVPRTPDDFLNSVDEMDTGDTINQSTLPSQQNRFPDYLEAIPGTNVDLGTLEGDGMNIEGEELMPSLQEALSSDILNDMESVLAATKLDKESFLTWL
T1 sequence (Q15562 whole entry, looked up, the tested form may be a part): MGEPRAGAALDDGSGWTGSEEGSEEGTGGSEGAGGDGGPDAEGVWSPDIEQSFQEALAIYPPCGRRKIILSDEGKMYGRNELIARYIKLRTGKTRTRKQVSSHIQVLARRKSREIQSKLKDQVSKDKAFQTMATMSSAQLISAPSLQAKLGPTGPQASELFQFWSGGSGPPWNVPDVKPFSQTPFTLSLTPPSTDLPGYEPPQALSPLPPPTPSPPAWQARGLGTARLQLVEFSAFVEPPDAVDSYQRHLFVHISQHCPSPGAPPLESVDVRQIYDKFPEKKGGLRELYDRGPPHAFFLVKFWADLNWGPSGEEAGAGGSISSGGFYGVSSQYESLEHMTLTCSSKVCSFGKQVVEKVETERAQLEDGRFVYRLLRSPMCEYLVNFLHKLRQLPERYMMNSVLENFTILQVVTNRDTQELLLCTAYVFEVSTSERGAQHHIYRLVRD
How it was run: (§2)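 FP: 64 nM TEAD4, TEAD4C367S, TEAD2 or TEAD3, or 250 nM TEAD1, was preincubated with compound for 24 h at 4 °C in PBS with 0.01% Triton X-100. FAM-YAP1 60–99 peptide (disulfide-crosslinked) was then added at 16 nM final. Polarization was read at ex 485/em 535 nm. Percent inhibition was taken relative to no-compound and no-protein controls. The single-point primary screen used 50 μM.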

[2] = biological target: T2, YAP1-TEAD4 (Homo sapiens, UniProt Q15561); test: as §1, with “GST-tagged TEAD4” for “TEAD2”, “434” for “447”, “48” for “24”, “TEAD4” for “compound”
T2 sequence (P46937 whole entry): as the sequence (P46937 whole entry, looked up, the tested form may be a part) above
T2 sequence (Q15561 whole entry): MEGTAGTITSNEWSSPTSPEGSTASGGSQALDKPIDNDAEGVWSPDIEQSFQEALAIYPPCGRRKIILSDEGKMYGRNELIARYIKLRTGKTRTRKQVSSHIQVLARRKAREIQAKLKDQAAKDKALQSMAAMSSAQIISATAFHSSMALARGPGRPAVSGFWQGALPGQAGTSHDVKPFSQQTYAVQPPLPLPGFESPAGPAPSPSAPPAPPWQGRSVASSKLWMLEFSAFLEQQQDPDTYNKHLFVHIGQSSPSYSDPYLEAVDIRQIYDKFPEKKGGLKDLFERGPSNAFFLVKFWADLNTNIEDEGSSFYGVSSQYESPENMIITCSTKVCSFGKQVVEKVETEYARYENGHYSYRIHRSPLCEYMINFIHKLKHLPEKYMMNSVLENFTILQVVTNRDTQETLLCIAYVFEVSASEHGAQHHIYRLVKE
How it was run: (§3)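 Time-course FP: 64 nM TEAD4 was preincubated with varying compound concentrations for 0.5, 6, 24 or 48 h at 4 °C in PBS with 0.01% Triton X-100. 16 nM FAM-YAP1 60–99 peptide was then added and polarization read at 485/535 nm, n = 2. Inhibition was taken relative to no-compound and no-protein controls.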

[3] = biological target: T2, YAP1-TEAD4; test: (§4) Covalent inhibition of GST-tagged TEAD4 (217 to 434 residues) (unknown origin) expressed in Escherichia coli BL21 (DE3) cells/FAM-labelled YAP1 (60 to 99 residues)(unknown origin) protein-protein interaction assessed as protein-compound adduct formation by measuring inhibition constant at 100 uM incubated for 0.5 to 6 hrs at 4 degree C followed by mass spectrometry analysis
How it was run: (§5)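 Kinetics by MS: 2.5 μM TEAD4 was incubated at 4 °C with 3.1–100 μM compound. Aliquots were quenched with 0.1 M formic acid at set times from 0.5 h upward and analysed by whole-protein MS. Adduct relative to unreacted protein was fit to 100×(1−e^(−kobs·t)) to give kobs. kobs versus concentration was fit hyperbolically for kinact and KI, or linearly for kinact/KI where no plateau was reached.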

[4] = species: Homo sapiens; test: as §1, with “GST-tagged TEAD4 C367S mutant” for “TEAD2 (217 to 447 residues)”, “TEAD4 C367S mutant” for “compound”; how it was run: as §2
[5] = biological target: T2, YAP1-TEAD4; test: as §1, with “GST-tagged TEAD4” for “TEAD2”, “434” for “447”, “6” for “24”, “TEAD4” for “compound”; how it was run: as §3
[6] = biological target: T2, YAP1-TEAD4; test: as §1, with “GST-tagged TEAD4” for “TEAD2”, “434” for “447”, “TEAD4” for “compound”; how it was run: as §2
[7] = biological target: T3, YAP1-TEAD4 (Homo sapiens) (UniProt P46937+Q15561); test: as §4, with “formation” for “formation by measuring inhibition constant”, “24” for “0.5 to 6”
How it was run: (§6)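 Intact-protein MS: 2.5 μM protein (TEAD4 217–434 with GST cleaved, TEAD4C367S, TEAD1 209–426, TEAD2 217–447 or TEAD3 210–427) incubated with 100 μM compound in PBS for 24 h at 4 °C. Samples were centrifuged to remove precipitate, desalted on a C3 reverse-phase column with a water/acetonitrile 0.1% formic acid gradient, and masses were read by Q-TOF. Adduct peaks were reported as percent.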

[8] = biological target: T3, YAP1-TEAD4 (Homo sapiens); test: as §4, with “second order rate constant, kinact/ki ratio” for “measuring inhibition constant”; conditions: time 0.5-6 hrs; how it was run: as §5
[9] = biological target: T3, YAP1-TEAD4 (Homo sapiens); test: as §1, with “GST-tagged TEAD4” for “TEAD2”, “434” for “447”, “interaction assessed as maximum inhibition at 50 uM” for “interaction”, “TEAD4” for “compound”; how it was run: as §2
[10] = biological target: T4, Transcriptional coactivator YAP1/Transcriptional enhancer factor TEF-1 (Homo sapiens) (UniProt P46937+P28347); test: as §4, with “TEAD1 (209” for “GST-tagged TEAD4 (217”, “426” for “434”, “formation” for “formation by measuring inhibition constant”, “24” for “0.5 to 6”; how it was run: as §6
T4 sequence (P28347 whole entry, looked up): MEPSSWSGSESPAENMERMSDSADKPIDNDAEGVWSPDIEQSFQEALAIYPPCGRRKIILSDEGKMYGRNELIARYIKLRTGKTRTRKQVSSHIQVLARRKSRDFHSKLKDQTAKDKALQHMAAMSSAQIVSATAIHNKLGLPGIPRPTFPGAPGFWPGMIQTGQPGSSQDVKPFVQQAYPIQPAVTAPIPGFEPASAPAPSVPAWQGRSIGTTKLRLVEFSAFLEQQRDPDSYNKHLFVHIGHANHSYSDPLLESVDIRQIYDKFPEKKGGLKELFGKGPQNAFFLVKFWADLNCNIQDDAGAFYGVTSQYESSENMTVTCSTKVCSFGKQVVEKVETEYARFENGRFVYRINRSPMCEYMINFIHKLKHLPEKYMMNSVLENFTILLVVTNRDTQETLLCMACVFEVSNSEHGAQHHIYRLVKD
T4 sequence (P46937 whole entry, looked up): as the sequence (P46937 whole entry, looked up, the tested form may be a part) above

[11] = biological target: T3, YAP1-TEAD4 (Homo sapiens); test: as §4, with “reaction half life” for “inhibition constant”; conditions: time 0.5-6 hrs; how it was run: as §5
[12] = tested on: S2; test: Inhibition of uPAR (unknown origin) expressed in S2 cells/FAM-labelled alpha-helical peptide AE-147 (unknown origin) protein-protein interaction preincubated for 24 hrs at 4 degree C with uPAR followed by fluorescent labelled AE-147 addition by fluorescence polarization assay; conditions: Homo sapiens
How it was run: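 Counter-screen FP: 250 nM uPAR lacking the GPI anchor (from S2 cells) was preincubated with compound for 24 h at 4 °C in PBS with 0.01% Triton X-100. AE-147-FAM peptide was then added at 100 nM final and polarization read at ex 485/em 535 nm.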

[13] = biological target: T3, YAP1-TEAD4 (Homo sapiens); test: as §1, with “GST-tagged TEAD4” for “TEAD2”, “434” for “447”, “interaction assessed maximum inhibition” for “interaction”, “6” for “24”, “TEAD4” for “compound”; how it was run: as §3
[14] = biological target: T4, Transcriptional coactivator YAP1/Transcriptional enhancer factor TEF-1 (Homo sapiens); test: as §1, with “TEAD1 (209” for “TEAD2 (217”, “426” for “447”; how it was run: as §2
[15] = biological target: T5, TEAD3-YAP1 (Homo sapiens) (UniProt P46937+Q99594); test: as §1, with “TEAD3 (210” for “TEAD2 (217”, “427” for “447”; how it was run: as §2
T5 sequence (P46937 whole entry, looked up): as the sequence (P46937 whole entry, looked up, the tested form may be a part) above
T5 sequence (Q99594 whole entry, looked up): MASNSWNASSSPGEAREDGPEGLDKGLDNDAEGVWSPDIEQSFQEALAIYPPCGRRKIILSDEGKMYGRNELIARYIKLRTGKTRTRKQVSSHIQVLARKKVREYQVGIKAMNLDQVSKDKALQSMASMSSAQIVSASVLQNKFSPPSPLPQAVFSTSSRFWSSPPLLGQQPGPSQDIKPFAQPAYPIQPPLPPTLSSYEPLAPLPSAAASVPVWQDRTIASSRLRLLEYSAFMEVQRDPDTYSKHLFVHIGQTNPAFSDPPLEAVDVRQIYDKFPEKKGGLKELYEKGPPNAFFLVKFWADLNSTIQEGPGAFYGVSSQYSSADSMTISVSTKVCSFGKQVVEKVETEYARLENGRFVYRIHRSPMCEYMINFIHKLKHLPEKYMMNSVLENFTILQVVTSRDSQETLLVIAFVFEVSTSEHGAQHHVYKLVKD

[16] = biological target: T3, YAP1-TEAD4 (Homo sapiens); test: as §1, with “GST-tagged TEAD4” for “TEAD2”, “434” for “447”, “interaction assessed maximum inhibition” for “interaction”, “48” for “24”, “TEAD4” for “compound”; how it was run: as §3
[17] = biological target: T3, YAP1-TEAD4 (Homo sapiens); test: as §1, with “GST-tagged TEAD4” for “TEAD2”, “434” for “447”, “interaction assessed maximum inhibition” for “interaction”, “0.5” for “24”, “TEAD4” for “compound”; how it was run: as §3
[18] = biological target: T1, TEAD2-YAP1 (Homo sapiens); test: as §4, with “TEAD2” for “GST-tagged TEAD4”, “447” for “434”, “formation” for “formation by measuring inhibition constant”, “24” for “0.5 to 6”; how it was run: as §6
[19] = biological target: TEAD2-YAP1 (Homo sapiens, UniProt Q15562); test: as §1; how it was run: as §2
TEAD2-YAP1, sequence (P46937 whole entry): as the sequence (P46937 whole entry, looked up, the tested form may be a part) above
TEAD2-YAP1, sequence (Q15562 whole entry): as the sequence (Q15562 whole entry, looked up, the tested form may be a part) above

[20] = biological target: T5, TEAD3-YAP1 (Homo sapiens); test: as §4, with “TEAD3 (210” for “GST-tagged TEAD4 (217”, “427” for “434”, “formation” for “formation by measuring inhibition constant”, “24” for “0.5 to 6”; how it was run: as §6
[21] = biological target: T1, TEAD2-YAP1 (Homo sapiens); test: as §1, with “interaction assessed as maximum inhibition at 50 uM” for “interaction”; how it was run: as §2
[22] = biological target: T2, YAP1-TEAD4; test: as §1, with “GST-tagged TEAD4” for “TEAD2”, “434” for “447”, “0.5” for “24”, “TEAD4” for “compound”; how it was run: as §3
[23] = biological target: T3, YAP1-TEAD4 (Homo sapiens); test: (§7) Covalent inhibition of GST-tagged TEAD4 (217 to 434 residues) (unknown origin) expressed in Escherichia coli BL21 (DE3) cells/FAM-labelled YAP1 (60 to 99 residues)(unknown origin) protein-protein interaction assessed as second protein-compound adduct formation at 100 uM incubated for 24 hrs at 4 degree C followed by mass spectrometry analysis; how it was run: as §6
[24] = species: Homo sapiens; test: as §7, with “C367S mutant” for “(217 to 434 residues)”, “(DE3)/FAM-labelled” for “(DE3) cells/FAM-labelled”, “as” for “as second”; how it was run: as §6
[25] = as §1, with “GST-tagged TEAD4 C367S mutant” for “TEAD2 (217 to 447 residues)”, “TEAD4 C367S mutant” for “compound”; set-up: species or system Homo sapiens; how it was run: as §2
[26] = biological target: T4, Transcriptional coactivator YAP1/Transcriptional enhancer factor TEF-1 (Homo sapiens); test: as §1, with “TEAD1 (209” for “TEAD2 (217”, “426” for “447”, “interaction assessed as maximum inhibition at 50 uM” for “interaction”; how it was run: as §2
[27] = biological target: Transcriptional coactivator YAP1/Transcriptional enhancer factor TEF-1 (Homo sapiens, UniProt P28347); test: as §1, with “TEAD1 (209” for “TEAD2 (217”, “426” for “447”; how it was run: as §2
Transcriptional coactivator YAP1/Transcriptional enhancer factor TEF-1, sequence (P46937 whole entry): as the sequence (P46937 whole entry, looked up, the tested form may be a part) above
Transcriptional coactivator YAP1/Transcriptional enhancer factor TEF-1, sequence (P28347 whole entry): as the sequence (P28347 whole entry, looked up) above

With O=C(Nc1ccccc1)C1CCN(C(=O)CCl)CC1 the inhibition [1] was “inactive”, the IC50 [2] was 4.7 µM and the Ki [3] was 94 µM. The inhibition [4] was “inactive”, the IC50 [5] was 38.1 µM and the IC50 [6] was 22.8 µM. The percent protein-compound adduct formation [7] was 100%, the Ratio [8] was 28.1 M⁻¹ s⁻¹ and the Imax [9] was 41%. For the same compound, the inhibition [10] was “Active”, the T1/2 [11] was 6 min and the inhibition [12] was “inactive”. For the same compound, the Imax [13] was 33%, the inhibition [14] was “inactive” and the inhibition [15] was “inactive”. For the same compound, the Imax [16] was 33%.

In the case of COc1cccc(C2CC(Cc3cccs3)=NN2C(=O)CCl)c1OC (configuration not stated), the Imax [17] is reported as 53%, the inhibition [18] is reported as “Active” and the IC50 [19] is reported as 3.1 µM. For the same compound, the inhibition [20] was “Active”, the IC50 [2] was 2.6 µM and the Ki [3] was 37.7 µM. For the same compound, the inhibition [4] was “inactive”, the IC50 [5] was 10.2 µM and the IC50 [6] was 3.3 µM. The percent protein-compound adduct formation [7] was 78%, the Imax [21] was 35% and the Ratio [8] was 8.3 M⁻¹ s⁻¹. The Imax [9] was 48%, the inhibition [10] was “Active” and the IC50 [22] was 23.6 µM. For the same compound, the T1/2 [11] was 36 min, the percent second protein-compound adduct [23] was 15% and the inhibition [12] was “inactive”. For the same compound, the Imax [13] was 53%, the inhibition [14] was “inactive” and the inhibition [15] was “inactive”. The Imax [16] was 53% and the inhibition [24] was “inactive”.

Compound COc1ccccc1CN(C(=O)CCl)C(C(=O)NC1CCCCC1)c1ccncc1 (configuration not stated) has an IC50 [25] of 27.9 µM, an IC50 [6] of 20.7 µM and an Imax [9] of 100%. For the same compound, the inhibition [12] was “inactive”.

For CCOc1ccc(S(=O)(=O)N2CCN(C(=O)CCl)CC2)cc1, the IC50 [19] was 46.5 µM, the IC50 [2] was 19.4 µM and the inhibition [4] was “inactive”. It also gave an IC50 [5] of 56.3 µM, an IC50 [6] of 11.1 µM and a percent protein-compound adduct formation [7] of 100%. For the same compound, the Imax [21] was 14%, the Ratio [8] was 2.4 M⁻¹ s⁻¹ and the Imax [9] was 44%. The inhibition [10] was “Active”, the inhibition [12] was “inactive” and the Imax [13] was 45%. For the same compound, the inhibition [15] was “inactive” and the Imax [16] was 45%.

With NC(=O)c1oc2ccccc2c1NC(=O)CCl the IC50 [19] was 254 µM, the IC50 [6] was 0.9 µM and the Imax [26] was 31%. The Ratio [8] was 0.3 M⁻¹ s⁻¹, the Imax [9] was 35% and the inhibition [10] was 100%. The IC50 [22] was 40 µM, the IC50 [27] was 3 µM and the inhibition [15] was “inactive”. For the same compound, the inhibition [24] was “inactive”.
